Assay results published in ChEMBL document CHEMBL5131379 (J Med Chem, 2021).
Activity calls are given as the source filed them. The calls are words filed in the database; no cut-off is given here.

Columns and labels:
[1] = in vitro; conditions: human, MRC9 cells
[2] = system: MV4-11; assay: Induction of apoptosis in human MV4-11 cells assessed as viable cells at 4 uM measured after 18 hrs by Annexin V-FITC/propidium iodide staining based FACS flow cytometry (reference value: 83.23%); assay type: functional; conditions: read-out: Activity
[3] = system: MV4-11; assay: Induction of apoptosis in human MV4-11 cells assessed as viable cells at 2 uM measured after 18 hrs by Annexin V-FITC/propidium iodide staining based FACS flow cytometry (reference value: 83.23%); assay type: functional; conditions: read-out: Activity
[4] = system: MV4-11; assay: Induction of apoptosis in human MV4-11 cells at 0.5 uM assessed as increase in cleaved caspase-3 level measured after 6 hrs by Western blot analysis
[5] = system: MV4-11; assay: Induction of apoptosis in human MV4-11 cells assessed as viable cells at 0.25 uM measured after 18 hrs by Annexin V-FITC/propidium iodide staining based FACS flow cytometry (reference value: 83.23%); assay type: functional; conditions: read-out: Activity
[6] = system: MV4-11; assay: Induction of apoptosis in human MV4-11 cells assessed as late apoptotic cells at 0.5 uM measured after 18 hrs by Annexin V-FITC/propidium iodide staining based FACS flow cytometry (reference value: 7.49%); assay type: functional
[7] = system: MV4-11; assay: Induction of apoptosis in human MV4-11 cells assessed as early apoptotic cells at 0.5 uM measured after 18 hrs by Annexin V-FITC/propidium iodide staining based FACS flow cytometry (reference value: 2.23%); assay type: functional
[8] = target: T1, Protein deacetylase HDAC6 (Homo sapiens) (UniProt Q9UBN7); assay: Binding affinity to HDAC6 (unknown origin) assessed as residence time
T1 sequence (whole entry): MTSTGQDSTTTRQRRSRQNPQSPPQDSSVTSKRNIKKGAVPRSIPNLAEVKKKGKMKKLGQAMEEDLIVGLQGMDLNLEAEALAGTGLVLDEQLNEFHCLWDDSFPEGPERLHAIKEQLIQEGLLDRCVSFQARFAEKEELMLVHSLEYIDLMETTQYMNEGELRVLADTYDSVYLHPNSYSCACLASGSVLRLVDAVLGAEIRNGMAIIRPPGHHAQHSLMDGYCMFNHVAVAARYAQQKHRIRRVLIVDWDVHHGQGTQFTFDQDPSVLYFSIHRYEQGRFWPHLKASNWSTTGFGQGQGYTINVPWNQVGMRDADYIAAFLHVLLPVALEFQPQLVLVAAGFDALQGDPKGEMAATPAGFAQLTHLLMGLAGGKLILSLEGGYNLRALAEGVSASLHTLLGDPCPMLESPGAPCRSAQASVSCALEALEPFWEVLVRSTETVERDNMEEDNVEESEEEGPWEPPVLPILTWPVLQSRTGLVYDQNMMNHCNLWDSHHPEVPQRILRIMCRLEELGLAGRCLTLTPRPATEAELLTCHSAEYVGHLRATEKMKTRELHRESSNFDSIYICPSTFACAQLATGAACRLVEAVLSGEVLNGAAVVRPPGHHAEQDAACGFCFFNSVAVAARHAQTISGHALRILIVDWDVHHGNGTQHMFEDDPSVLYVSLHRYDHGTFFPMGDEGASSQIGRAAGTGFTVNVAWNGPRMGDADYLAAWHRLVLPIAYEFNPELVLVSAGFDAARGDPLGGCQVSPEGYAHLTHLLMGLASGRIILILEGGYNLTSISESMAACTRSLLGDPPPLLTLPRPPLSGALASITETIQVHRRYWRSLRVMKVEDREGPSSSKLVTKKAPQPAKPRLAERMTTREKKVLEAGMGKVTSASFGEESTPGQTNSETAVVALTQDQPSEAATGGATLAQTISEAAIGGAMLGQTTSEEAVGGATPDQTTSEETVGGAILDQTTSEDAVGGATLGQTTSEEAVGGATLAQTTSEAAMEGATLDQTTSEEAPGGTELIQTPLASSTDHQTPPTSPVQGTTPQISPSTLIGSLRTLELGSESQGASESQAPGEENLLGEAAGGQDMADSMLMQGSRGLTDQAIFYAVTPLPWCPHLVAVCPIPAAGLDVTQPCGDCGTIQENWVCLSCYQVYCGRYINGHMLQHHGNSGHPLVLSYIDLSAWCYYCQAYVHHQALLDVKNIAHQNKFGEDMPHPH

[9] = system: MV4-11; assay: Induction of apoptosis in human MV4-11 cells assessed as late apoptotic cells at 0.25 uM measured after 18 hrs by Annexin V-FITC/propidium iodide staining based FACS flow cytometry (reference value: 7.49%); assay type: functional
[10] = system: MV4-11; assay: Induction of apoptosis in human MV4-11 cells assessed as early apoptotic cells at 4 uM measured after 18 hrs by Annexin V-FITC/propidium iodide staining based FACS flow cytometry (reference value: 2.23%); assay type: functional
[11] = system: MV4-11; assay: Induction of apoptosis in human MV4-11 cells at 0.5 uM assessed as increase in cleaved PARP-1 level measured after 6 hrs by Western blot analysis; assay type: functional, cell-based
In short: (§1)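 Protein was measured by BCA and run on a 4–20% SDS gel, then transferred to nitrocellulose and blocked in 5% milk. Primary antibodies were incubated overnight at 4 °C, with HSC70 as loading control. HRP secondaries were used with ECL detection.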

[12] = system: MV4-11; assay: Induction of apoptosis in human MV4-11 cells assessed as late apoptotic cells at 2 uM measured after 18 hrs by Annexin V-FITC/propidium iodide staining based FACS flow cytometry (reference value: 7.49%); assay type: functional
[13] = system: MV4-11; assay: Induction of apoptosis in human MV4-11 cells assessed as early apoptotic cells at 1 uM measured after 18 hrs by Annexin V-FITC/propidium iodide staining based FACS flow cytometry (reference value: 2.23%); assay type: functional
[14] = target: T1, Protein deacetylase HDAC6 (Homo sapiens); assay: Inhibition of HDAC6 in human MV4-11 cells assessed as increase in acetylated alpha-tubulin incubated for 6 hrs by Western blot analysis; assay type: cell-based
In short: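 Protein quantified by BCA, run on 4–20% SDS gel, blotted to nitrocellulose. Probed overnight at 4 °C for acetylated α-tubulin and acetylated H3 (Lys18), HSC70 as loading control. HRP secondaries, ECL detection.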

[15] = system: MV4-11; assay: Induction of apoptosis in human MV4-11 cells assessed as viable cells at 0.5 uM measured after 18 hrs by Annexin V-FITC/propidium iodide staining based FACS flow cytometry (reference value: 83.23%); assay type: functional; conditions: read-out: Activity
[16] = system: MV4-11; assay: Induction of apoptosis in human MV4-11 cells assessed as late apoptotic cells at 4 uM measured after 18 hrs by Annexin V-FITC/propidium iodide staining based FACS flow cytometry (reference value: 7.49%); assay type: functional
[17] = system: MV4-11; assay: Induction of apoptosis in human MV4-11 cells assessed as early apoptotic cells at 2 uM measured after 18 hrs by Annexin V-FITC/propidium iodide staining based FACS flow cytometry (reference value: 2.23%); assay type: functional
[18] = system: MV4-11; assay: Induction of apoptosis in human MV4-11 cells assessed as early apoptotic cells at 0.25 uM measured after 18 hrs by Annexin V-FITC/propidium iodide staining based FACS flow cytometry (reference value: 2.23%); assay type: functional
[19] = system: MV4-11; assay: Induction of apoptosis in human MV4-11 cells assessed as late apoptotic cells at 1 uM measured after 18 hrs by Annexin V-FITC/propidium iodide staining based FACS flow cytometry (reference value: 7.49%); assay type: functional
[20] = target: T1, Protein deacetylase HDAC6 (Homo sapiens); assay: Inhibition of HDAC6 in human HeLa cells assessed as increase in acetylated alpha tubulin level incubated for 6 hrs by immunofluorescent assay; assay type: cell-based
In short: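 HeLa cells (DMEM, 10% FBS, 37 °C, 5% CO2) seeded subconfluent; inhibitor added after 24 h, increasing doses for 6 h. Fixed in 4% formaldehyde, permeabilised with 1% Triton X-100, blocked in 5% BSA. Stained for acetylated α-tubulin and acetylated histone H3 (Lys18), DAPI counterstain. Intensity from imaging, n = 3, two-way ANOVA with Tukey test.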

[21] = system: MV4-11; assay: Induction of apoptosis in human MV4-11 cells at 0.5 uM assessed as increase in cleaved caspase-3 level measured after 6 hrs by Western blot analysis; assay type: functional, cell-based
In short: as §1

[22] = Cytotoxicity against human MRC9 cells assessed as reduction in cell growth incubated for 72 hrs by Cell titer-blue assay; assay type: toxicity, cell-based
[23] = target: Histone deacetylase 1 (Homo sapiens) (UniProt Q13547); assay: Inhibition of HDAC1 in human MV4-11 cells assessed as acetylation of histone H3 incubated for 6 hrs by Western blot analysis; assay type: cell-based
In short: as §1

Chain of Histone deacetylase 1 (Homo sapiens) (Q13547 whole entry): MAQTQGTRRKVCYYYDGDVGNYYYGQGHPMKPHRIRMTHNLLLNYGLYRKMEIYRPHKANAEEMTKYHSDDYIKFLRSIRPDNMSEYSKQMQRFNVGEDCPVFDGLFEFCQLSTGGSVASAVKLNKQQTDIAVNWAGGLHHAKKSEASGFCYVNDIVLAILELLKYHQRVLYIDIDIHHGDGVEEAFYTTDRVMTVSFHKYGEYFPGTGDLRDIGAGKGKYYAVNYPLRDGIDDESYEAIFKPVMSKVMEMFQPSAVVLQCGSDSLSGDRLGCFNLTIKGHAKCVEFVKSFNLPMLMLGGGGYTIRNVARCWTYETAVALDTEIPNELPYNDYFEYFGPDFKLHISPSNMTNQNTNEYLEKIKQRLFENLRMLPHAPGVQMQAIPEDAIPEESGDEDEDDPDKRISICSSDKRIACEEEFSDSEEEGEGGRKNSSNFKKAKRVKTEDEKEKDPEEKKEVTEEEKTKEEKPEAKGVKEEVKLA

Work on `O=C(NO)c1ccc(CN(C2CC2)S(=O)(=O)c2ccc(F)cc2)cc1` yielded an IC50 at 72 h [1] of over 50 µM.
`O=C(NO)c1ccc(CN(C2CC2)S(=O)(=O)c2cc(F)c(F)c(F)c2)cc1` gave an IC50 at 72 h [1] of over 25 µM.
With `O=C(NO)c1ccc(CNC(=O)c2c(F)c(F)c(F)c(F)c2F)cc1` the IC50 at 72 h [1] was over 50 µM.
In the case of `O=C(NO)c1ccc(CN(C2CC2)S(=O)(=O)c2c(F)cc(F)cc2F)cc1`, the IC50 at 72 h [1] is reported as over 20 µM.
`O=C(NO)c1ccc(CN(C2CC2)S(=O)(=O)c2cc(F)c(F)c(F)c2F)cc1` showed an IC50 at 72 h [1] of over 20 µM, a viability at 4 µM [2] of 7.61% and a viability at 2 µM [3] of 8.34%. For the same compound, the Activity [4] was “Active”, the viability at 0.25 µM [5] was 70.6% and the Activity [6] was 17.58%. It also gave an Activity [7] of 15.26%, a TIME [8] of 0.386 h and an Activity [9] of 13.93%. The Activity [10] was 24.37%, the Activity [11] was “Active” and the Activity [12] was 19.6%. For the same compound, the Activity [13] was 18.12%, the inhibition [14] was “Active” and the viability at 0.5 µM [15] was 49.5%. For the same compound, the Activity [16] was 19.18%, the Activity [17] was 24.39% and the Activity [18] was 6.73%. For the same compound, the Activity [19] was 22.3%, the inhibition [20] was “Active” and the Activity [21] was “Active”.
`O=C(NO)c1cccc(CN(C2CC2)S(=O)(=O)c2c(F)c(F)c(F)c(F)c2F)c1` showed an IC50 at 72 h [1] of over 50 µM.
Work on `O=C(NO)c1ccc(CN(C2CC2)S(=O)(=O)c2c(F)c(F)c(F)c(F)c2F)cc1` yielded an IC50 at 72 h [1] of over 20 µM.
With `CN(Cc1ccc(C(=O)NO)cc1)S(=O)(=O)c1c(F)c(F)c(F)c(F)c1F` the IC50 at 72 h [1] was over 30 µM.
`O=C(NO)c1ccc(CN(C2CC2)S(=O)(=O)c2c(F)c(F)cc(F)c2F)cc1` gave an IC50 at 72 h [1] of over 15 µM.
In the case of `O=C(NO)c1ccc(CN(C2CC2)S(=O)(=O)c2c(F)c(Cl)c(F)c(Cl)c2F)cc1`, the IC50 at 72 h [1] is reported as over 50 µM.
Work on `O=C(NO)c1ccc(CN(C2CC2)S(=O)(=O)c2c(F)c(F)c(Cl)c(F)c2F)cc1` yielded an IC50 at 72 h [1] of over 30 µM.
For `O=C(CCCCCCNC(=O)c1cnc(N(c2ccccc2)c2ccccc2)nc1)NO` [RICOLINOSTAT], the IC50 at 72 h [1] was over 20 µM.
For `O=C(NO)c1ccc(CN(C2CC2)S(=O)(=O)c2c(F)cc(F)c(Cl)c2F)cc1`, the IC50 at 72 h [1] was over 20 µM.
For `CC(C)N(Cc1ccc(C(=O)NO)cc1)S(=O)(=O)c1c(F)c(F)c(F)c(F)c1F`, the IC50 at 72 h [1] was over 10 µM.
With `O=C(CCCCCCNC(=O)c1cnc(N(c2ccccc2)c2ccccc2Cl)nc1)NO` [CITARINOSTAT] the IC50 at 72 h [1] was over 30 µM, the IC50 at 72 h [22] was over 30 µM and the inhibition [23] was “Active”. For the same compound, the inhibition [14] was “Active”.
`O=C(NO)c1ccc(CNS(=O)(=O)c2c(F)c(F)c(F)c(F)c2F)cc1` showed an IC50 at 72 h [1] of over 25 µM.
